Measurements reported in ChEMBL document CHEMBL3600351, “Exploiting translational stalling peptides in an effort to extend azithromycin interaction within the prokaryotic ribosome nascent peptide exit tunnel” (Bioorg Med Chem, 2015).
In brackets after ≈: the same amount, converted by molar mass. Activity calls are given as the source filed them. The calls are words filed in the database; no cut-off is given here.

Tests used:
Escherichia coli = assay: Antibacterial activity against Escherichia coli ATCC 27856 assessed as inhibition of bacterial growth after 18 hrs by liquid microdilution method; type: functional
Summary of the method: (§1)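 Liquid microdilution. Overnight 37 °C cultures, E. coli ATCC 27856 in LB and S. aureus ATCC 29213 in TSB, diluted 1:1000 in the same medium and exposed to compound. Growth was taken from OD600 before and after 18 h at 37 °C. MIC50 is the read-out. Triplicate, normalized to an internal vehicle control.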

Staphylococcus aureus [1] = assay: Antibacterial activity against Staphylococcus aureus ATCC 29213 assessed as inhibition of bacterial growth after 18 hrs by liquid microdilution method; type: functional; conditions: ATCC 29213, 18 h; summary of the method: as §1
Staphylococcus aureus [2] = assay: Antibacterial activity against Erm+ methicillin-resistant Staphylococcus aureus ATCC 33591 assessed as inhibition of bacterial growth after 18 hrs by liquid microdilution method; type: functional
Summary of the method: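 MRSA grown overnight at 37 °C in Nutrient broth, diluted 1:1000 in the same medium, then plated with the compounds. Growth was judged by comparing OD600 before and after 18 h at 37 °C. MIC50 was taken by liquid microdilution. Vancomycin was the positive control. Each compound was run in triplicate and standardized against an internal vehicle control.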

[3] = Inhibition of ribosome nascent peptide exit tunnel in Escherichia coli S30 extract assessed as inhibition of prokaryotic translation in presence of amino acids incubated for 20 mins by luciferase reporter gene assay
Summary of the method: (§2)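 E. coli S30 cell-free extract with all amino acids, preincubated with compound for 20 min at room temperature. Luciferase control template added, translation run 60 min at 37 °C, then stopped by 5 min on ice. Luminescence was read after luciferin addition. IC50 from nonlinear fit, triplicate, normalized to vehicle control.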

Staphylococcus aureus [4] = assay: Ratio of MIC50 for Staphylococcus aureus ATCC 29213 in absence of 50% bovine serum to MIC50 for Staphylococcus aureus ATCC29213 in presence of 50% bovine serum; type: functional
Summary of the method: (§3)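 S. aureus ATCC 29213 overnight culture (37 °C) diluted 1:1000 in 50% bovine serum/broth and run by liquid microdilution. Growth was taken from OD600 change over 18 h at 37 °C to give MIC50, in triplicate against a vehicle control. The enhancement ratio is MIC50 without serum divided by MIC50 with serum.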

[5] = Binding affinity to ribosome nascent peptide exit tunnel in rabbit reticulocyte extract assessed as inhibition of eukaryotic translation in presence of amino acids incubated for 20 mins by luciferase reporter gene assay; design: species or system Oryctolagus cuniculus
Summary of the method: as §2, with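 “Nuclease-treated rabbit reticulocyte lysate” for “E. coli S30 cell-free extract”, “90” for “60”, “30” for “37”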

Staphylococcus aureus [6] = assay: Antibacterial activity against Staphylococcus aureus ATCC 29213 assessed as inhibition of bacterial growth after 18 hrs in presence of 50% bovine serum by liquid microdilution method; type: functional; conditions: ATCC 29213, 18 h; summary of the method: as §3

| SMILES | MIC50 (Escherichia coli; ATCC 27856, 18 h) | MIC50 (Staphylococcus aureus [1]) | MIC50 (Staphylococcus aureus [2]) | IC50 [3] | Ratio (Staphylococcus aureus [4]) | IC50 [5] | MIC50 (Staphylococcus aureus [6]) | MIC50 (Escherichia coli) |
| --- | --- | --- | --- | --- | --- | --- | --- | --- |
| CC[C@H]1OC(=O)[C@H](C)[C@@H](O[C@H]2C[C@@](C)(OC)[C@@H](O)[C@H](C)O2)[C@H](C)[C@@H](O[C@@H]2O[C@H](C)C[C@H](N(C)C)[C@H]2O)[C@](C)(O)C[C@@H](C)CN(CCCCc2cn(CCn3ccc4cc(F)ccc43)nn2)[C@H](C)[C@@H](O)[C@]1(C)O | 16 µg/mL (≈ 15.7 µM) | 1.56 µg/mL (≈ 1.53 µM) | inactive | 646 nM | 5 | > 250000 nM | 0.31 µg/mL | – |
| CC[C@H]1OC(=O)[C@H](C)[C@@H](O[C@H]2C[C@@](C)(OC)[C@@H](O)[C@H](C)O2)[C@H](C)[C@@H](O[C@@H]2O[C@H](C)C[C@H](N(C)C)[C@H]2O)[C@](C)(O)C[C@@H](C)CN(Cc2ccc(-c3cn(CCn4ccc5cc(Cl)ccc54)nn3)cc2)[C@H](C)[C@@H](O)[C@]1(C)O | – | 3.13 µg/mL (≈ 2.93 µM) | inactive | 1250 nM | 2 | > 250000 nM | 1.56 µg/mL | inactive |
| O=C(N[C@H](CO)[C@H](O)c1ccc([N+](=O)[O-])cc1)C(Cl)Cl [CHLORAMPHENICOL] | 4 µg/mL (≈ 12.4 µM) | – | – | – | – | – | – | – |
| CC[C@H]1OC(=O)[C@H](C)[C@@H](O[C@H]2C[C@@](C)(OC)[C@@H](O)[C@H](C)O2)[C@H](C)[C@@H](O[C@@H]2O[C@H](C)C[C@H](N(C)C)[C@H]2O)[C@](C)(O)C[C@@H](C)CN(Cc2ccc(-c3cn(CCc4c[nH]c5ccc(Cl)cc45)nn3)cc2)[C@H](C)[C@@H](O)[C@]1(C)O | – | 1.56 µg/mL (≈ 1.46 µM) | inactive | 586 nM | 1 | > 250000 nM | 1.56 µg/mL | inactive |
| CC[C@H]1OC(=O)[C@H](C)[C@@H](O[C@H]2C[C@@](C)(OC)[C@@H](O)[C@H](C)O2)[C@H](C)[C@@H](O[C@@H]2O[C@H](C)C[C@H](N(C)C)[C@H]2O)[C@](C)(O)C[C@@H](C)CN(CCCCc2cn(CCn3ccc4cc([N+](=O)[O-])ccc43)nn2)[C@H](C)[C@@H](O)[C@]1(C)O | 16 µg/mL (≈ 15.3 µM) | 1.56 µg/mL (≈ 1.49 µM) | inactive | 811 nM | 2.5 | > 250000 nM | 0.63 µg/mL | – |
| CC[C@H]1OC(=O)[C@H](C)[C@@H](O[C@H]2C[C@@](C)(OC)[C@@H](O)[C@H](C)O2)[C@H](C)[C@@H](O[C@@H]2O[C@H](C)C[C@H](N(C)C)[C@H]2O)[C@](C)(O)C[C@@H](C)CN(CCCCc2cn(CCc3c[nH]c4ccc(Cl)cc34)nn2)[C@H](C)[C@@H](O)[C@]1(C)O | 32 µg/mL (≈ 30.9 µM) | 0.78 µg/mL (≈ 0.753 µM) | inactive | 880 nM | 5 | > 250000 nM | 0.16 µg/mL | – |
| CC[C@H]1OC(=O)[C@H](C)[C@@H](O[C@H]2C[C@@](C)(OC)[C@@H](O)[C@H](C)O2)[C@H](C)[C@@H](O[C@@H]2O[C@H](C)C[C@H](N(C)C)[C@H]2O)[C@](C)(O)C[C@@H](C)CN(CCCCc2cn(CCc3cn(C)c4ccccc34)nn2)[C@H](C)[C@@H](O)[C@]1(C)O | 128 µg/mL (≈ 126 µM) | 1.56 µg/mL (≈ 1.54 µM) | inactive | 227 nM | 10 | > 250000 nM | 0.16 µg/mL | – |
| CC[C@H]1OC(=O)[C@H](C)[C@@H](O[C@H]2C[C@@](C)(OC)[C@@H](O)[C@H](C)O2)[C@H](C)[C@@H](O[C@@H]2O[C@H](C)C[C@H](N(C)C)[C@H]2O)[C@](C)(O)C[C@@H](C)CN(CCCCc2cn(CCN3CCc4ccccc43)nn2)[C@H](C)[C@@H](O)[C@]1(C)O | 4 µg/mL (≈ 3.99 µM) | 1.56 µg/mL (≈ 1.55 µM) | inactive | 147 nM | 10 | > 250000 nM | 0.16 µg/mL | – |
